Source: ChEMBL document CHEMBL1687849, “Lauroside B, a megastigmane glycoside from Laurus nobilis (bay laurel) leaves, induces apoptosis in human melanoma cell lines by inhibiting NF-κB activation” (J Nat Prod, 2011)
Active and inactive are the calls of the source. No cut-off for these calls is given here.

Columns and labels:
A-375 [1] = test: Induction of apoptosis in human A375 cells assessed as early apoptotic cells at 20 uM after 48 hrs by annexin V/propidium iodide based flow cytometry; type: functional
Method in brief: (§1)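 A375 cells attached overnight, then treated 48 h with test compound (30 μM) or curcumin (20 μM). Adherent and floating cells pooled, washed in PBS and resuspended at 10^6/mL in HEPES pH 7.4/NaCl/CaCl2 binding buffer. 10^5 cells stained 15 min at room temperature in the dark with FITC-annexin V and PI, then flow cytometry. Quadrants scored as early apoptotic, late apoptotic or necrotic. Three experiments.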

A-375 [2] = test: Induction of apoptosis in human A375 cells assessed as late apoptotic cells at 20 uM after 48 hrs by annexin V/propidium iodide based flow cytometry; type: functional; method in brief: as §1
A-375 [3] = test: Induction of apoptosis in human A375 cells assessed as necrotic apoptotic cells at 20 uM after 48 hrs by annexin V/propidium iodide based flow cytometry; type: functional; method in brief: as §1
[4] = Antiproliferative activity against human NHEM at 3 to 30 uM after 24 to 72 hrs by MTT assay
Method in brief: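 Normal human epidermal melanocytes grown in melanocyte growth medium 2. Seeded at 1×10^4 cells/well and treated at 3, 10 or 30 μM for 24, 48 or 72 h. MTT (5 mg/mL stock) then added for 3 h at 37 °C. Formazan dissolved in 50% DMF/20% SDS pH 4.5; absorbance at 620 nm.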

[5] = Decrease in NFkappaB-mediated XIAP gene expression in human A375 cells at 30 uM after 8 hrs by Western blot analysis; type: cell-based; details: A-375
A-375 [6] = test: Antiproliferative activity against human A375 cells after 24 to 72 hrs by MTT assay; type: functional, cell-based
Method in brief: (§2)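 Cells grown in DMEM with 10% FBS, glutamine, HEPES and antibiotics at 37 °C, 5% CO2. Seeded at 1×10^4 cells/well and treated at 3, 10 or 30 μM for 24, 48 or 72 h. MTT (5 mg/mL stock) then added for 3 h at 37 °C. Crystals dissolved in 50% DMF/20% SDS pH 4.5; OD read at 620 nm. n = 3, mean ± SEM, ANOVA with Bonferroni.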

A-375 [7] = test: Inhibition of NF-kappaB activation in human A375 cells assessed as IkappaB-alpha degradation at 30 uM by Western blot analysis; type: cell-based; details: TDE = time-dependent effect
Method in brief: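 A375 cells treated at 30 μM for 1, 2, 4 and 8 h. Cytosolic extracts (40 μg protein) run on SDS-PAGE and transferred to nitrocellulose. Probed overnight at 4 °C for IκB-α, HRP secondary, ECL detection. Three separate experiments.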

SK-MEL-28 [8] = test: Antiproliferative activity against human SK-MEL-28 cells after 24 to 72 hrs by MTT assay; type: functional, cell-based; method in brief: as §2
A-375 [9] = test: Induction of apoptosis in human A375 cells assessed as late apoptotic cells at 30 uM after 48 hrs by annexin V/propidium iodide based flow cytometry; type: functional; method in brief: as §1
[10] = Decrease in NFkappaB-mediated c-FLIP gene expression in human A375 cells at 30 uM after 8 hrs by Western blot analysis; type: cell-based; details: A-375
WM-115 [11] = test: Antiproliferative activity against human WM115 cells at 30 uM after 72 hrs by MTT assay; type: functional; details: WM-115, 72 h; method in brief: as §2
A-375 [12] = test: Inhibition of NF-kappaB DNA binding activity in human A375 cells at 30 uM after 1 hr by electrophoretic mobility shift assay; type: cell-based
Method in brief: (§3)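 A375 cells treated at 30 μM; whole-cell extracts taken at 0, 1, 2, 4, 8 and 24 h. Extract (12 μg protein in 0.1% Triton X-100 buffer) incubated 30 min with 32P-labelled κB probe. Complexes resolved on nondenaturing 4% polyacrylamide gel and quantified by phosphorimaging, normalized to the nonspecific protein-DNA complex in the same lane. Three experiments.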

WM-115 [13] = test: Antiproliferative activity against human WM115 cells after 24 to 72 hrs by MTT assay; type: functional, cell-based; method in brief: as §2
A-375 [14] = test: Antiproliferative activity against human A375 cells at 30 uM after 72 hrs by MTT assay; type: functional; details: A-375, 72 h; method in brief: as §2
A-375 [15] = test: Inhibition of NF-kappaB DNA binding activity in human A375 cells at 30 uM after 8 hrs by electrophoretic mobility shift assay; type: cell-based; method in brief: as §3
SK-MEL-28 [16] = test: Antiproliferative activity against human SK-MEL-28 cells at 3 to 30 uM by MTT assay; type: functional, cell-based; details: TDE = time-dependent effect; method in brief: as §2
A-375 [17] = test: Activation of caspase 3 in human A375 cells assessed as reduction in pro-caspase 3 at 30 uM by Western blot analysis; type: functional, cell-based; details: TDE = time-dependent effect
Method in brief: (§4)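 Whole-cell A375 lysates collected 0, 1, 2, 4 and 8 h after 30 μM treatment, made in Tris/HCl pH 7.4 buffer with 0.1% Triton X-100, EDTA, vanadate, PMSF and protease inhibitors. 20 μg protein per lane on SDS-PAGE and nitrocellulose. Probed overnight at 4 °C for pro-caspase-3 and PARP, with β-actin; HRP secondary, ECL detection. Three separate experiments.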

A-375 [18] = test: Inhibition of NF-kappaB DNA binding activity in human A375 cells at 30 uM after 24 hrs by electrophoretic mobility shift assay; type: cell-based; method in brief: as §3
A-375 [19] = test: Inhibition of NF-kappaB DNA binding activity in human A375 cells at 30 uM after 4 hrs by electrophoretic mobility shift assay; type: cell-based; method in brief: as §3
A-375 [20] = test: Antiproliferative activity against human A375 cells at 3 to 30 uM by MTT assay; type: functional, cell-based; details: TDE = time-dependent effect; method in brief: as §2
A-375 [21] = test: Activation of caspase 3 in human A375 cells assessed as cleavage of substrate PARP at 30 uM by Western blot analysis; type: functional, cell-based; method in brief: as §4
WM-115 [22] = test: Antiproliferative activity against human WM115 cells at 3 to 30 uM by MTT assay; type: functional, cell-based; details: TDE = time-dependent effect; method in brief: as §2
A-375 [23] = test: Inhibition of NF-kappaB DNA binding activity in human A375 cells at 30 uM after 2 hrs by electrophoretic mobility shift assay; type: cell-based; method in brief: as §3
SK-MEL-28 [24] = test: Antiproliferative activity against human SK-MEL-28 cells at 30 uM after 72 hrs by MTT assay; type: functional; details: SK-MEL-28, 72 h; method in brief: as §2
A-375 [25] = test: Induction of apoptosis in human A375 cells assessed as early apoptotic cells at 30 uM after 48 hrs by annexin V/propidium iodide based flow cytometry; type: functional; method in brief: as §1
A-375 [26] = test: Induction of apoptosis in human A375 cells assessed as necrotic apoptotic cells at 30 uM after 48 hrs by annexin V/propidium iodide based flow cytometry; type: functional; method in brief: as §1

## COc1cc(/C=C/C(=O)CC(=O)/C=C/c2ccc(O)c(OC)c2)ccc1O [CURCUMIN]
A-375 [1]
  Activity: 3.4%
A-375 [2]
  Activity: 80%
A-375 [3]
  Activity: 10.3%

## C[C@H](/C=C/[C@@]1(O)[C@H](CO)CC(=O)CC1(C)C)O[C@@H]1O[C@H](CO)[C@@H](O)[C@H](O)[C@H]1O [LAUROSIDE B]
[4]
  Activity: Non-toxic
[5]
  Activity: Active
A-375 [6]
  inhibition: Dose-dependent effect
A-375 [7]
  Activity: tde
SK-MEL-28 [8]
  inhibition: Dose-dependent effect
A-375 [9]
  Activity: 35%
[10]
  Activity: Active
WM-115 [11]
  inhibition at 30 µM: 50%
A-375 [12]
  inhibition: 6%
WM-115 [13]
  inhibition: Dose-dependent effect
A-375 [14]
  inhibition at 30 µM: 65%
A-375 [15]
  inhibition: 86%
SK-MEL-28 [16]
  inhibition: tde
A-375 [17]
  Activity: tde
A-375 [18]
  inhibition: 100%
A-375 [19]
  inhibition: 60%
A-375 [20]
  inhibition: tde
A-375 [21]
  Activity: Active
WM-115 [22]
  inhibition: tde
A-375 [23]
  inhibition: 20%
SK-MEL-28 [24]
  inhibition at 30 µM: 33%
A-375 [25]
  Activity: 0.6%
A-375 [26]
  Activity: 5.1%
